Laboratory results as given in the EternaBench riboswitch data.

System: MS2 coat protein
Assay: apparent Kd, MS2 coat protein; higher = weaker binding; RNA-MaP array; FMN 200 µM where present
Method in brief: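 In 100 mM Tris-HCl pH 7.5, 80 mM KCl, 4 mM MgCl2, BSA, DTT, yeast tRNA and Tween-20, SNAP-549-labelled MS2 coat protein was titrated from 0.7 or 1.5 nM, doubling to 3 µM, over designs transcribed by stalled E. coli RNA polymerase on Illumina sequencing-chip clusters. This was done first without ligand, then with ligand held constant. After green signal was normalised to red-channel RNA signal and control-cluster median Fmax, the apparent Kd was taken as the median of filtered per-cluster binding-curve fits.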

[1] = designed as: ON switch for flavin mononucleotide, no ligand
[2] = ligand present: flavin mononucleotide, designed as: ON switch for flavin mononucleotide
[3] = designed as: OFF switch for flavin mononucleotide, no ligand
[4] = ligand present: flavin mononucleotide, designed as: OFF switch for flavin mononucleotide

AAAAGACAUGAGGAUCACCCAUGUAAAAACAUAGGAGGAUAUGUUUGGAAACUAGACUGAACAGAAGGCCUUUGUC
apparent Kd [1]: 22.9 nM | apparent Kd [2]: 17 nM

GCCGAAAAUGUGAGGAUAUACCUAUGGAUACAUAGGUAGAAGGCACAUGAGGAUCACCCAUGUUCCUCAUCGGC
apparent Kd [3]: 114 nM | apparent Kd [4]: 435 nM

AAUAACGGAGCUACAUGAGGAUCACCCAUGUACGGGUGAUCCUAGGAUAUGCCCGCAACUAUGUCGCAGAAGGAGGGUUGCCCA
apparent Kd [1]: 20.4 nM | apparent Kd [2]: 39.7 nM

GUACUGAAGCUUUGCUUUAGUCGUACAUGAGGAUCACCCAUGUAGGAUAUGGUAAGCUUUGCUUACUAGAAGGAUAGAGUGAUC
apparent Kd [3]: 119 nM | apparent Kd [4]: 50.2 nM

AAGAGAGCAGGAUAUCGGUUUUGCGACAUGAGGAUCACCCAUGUGAGCCGAGUCCAACGCCGAGAAGGGCUAAAAU
apparent Kd [3]: 62.5 nM | apparent Kd [4]: 336 nM

GAAGAUAUAGGAUAUACAUGAGGAUCACCCAUGUGAGUACGCAAGGCUAGAUCGCUUUGUAGAAGGAUAUACCG
apparent Kd [3]: 38.5 nM | apparent Kd [4]: 40.8 nM

GGCGGCGCGGGCCACCGCAGAACCAGAAGGACAUGAGGAUCACCCAUGUAACAAAACAGGGCGGUGUAGGAUAUGGCAGACCCG
apparent Kd [3]: 14.5 nM | apparent Kd [4]: 29.7 nM

GUGAAACAUGAGGAUCACCCAUGUGAGGAUAUGUUUUAGUACUGCAGACAGUACAUCUAUAGAAGGCACAAUGG
apparent Kd [3]: 38.9 nM | apparent Kd [4]: 70.7 nM

UGAUUUCAUGUAGGAUAUGCUUGGCGUAGCUACGCAGAAGGACAUGAGGAUCACCCAUGUUUUAGCGUCUGAGUAUAGAUUCUU
apparent Kd [3]: 35.3 nM | apparent Kd [4]: 89.7 nM

GGUGCGUAUGUGAGGAUAUGCUGGUCCUUGGGUCGGCAGAAGGCACAUGAGGAUCACCCAUGUGGUGUCGUUCC
apparent Kd [3]: 86.2 nM | apparent Kd [4]: 86.5 nM

GCCGAUUAAGUGAGGAUAUACCUAUGGAUACAUAGGUAGAAGGUACAUGAGGAUCACCCAUGUUCCUCAUCGGC
apparent Kd [3]: 10 nM | apparent Kd [4]: 12.2 nM

AUACCACGAGGAUAUCGUCUAUUCCACAUGAGGAUCACCCAUGUUAUCCAUGUUUCGUUUCGAGAAGGCGUGGGUU
apparent Kd [3]: 59.9 nM | apparent Kd [4]: 42.9 nM

GCAGCUAAUGCAGGAUAUCAGCACGUGUAGUGCUGAGAAGGGCACAUGAGGAUCACCCAUGUGAUCAAUCAAUGUUAAUGCUGC
apparent Kd [3]: 9.43 nM | apparent Kd [4]: 38.3 nM

CGUGUCAUCGAGAAGGCCUCAACAUGAGGAUCACCCAUGUUGUAAUAUGGGAGGAUAUCGAUGAUACAGCUACGUUUCGUAGCC
apparent Kd [1]: 19.5 nM | apparent Kd [2]: 6.48 nM

UAAAUGUGAGGAUAUUCGAAUAACUCGGAGACGAGUUGUUCGGAGAAGGCACAUGAGGAUCACCCAUGUUCCUU
apparent Kd [3]: 22.5 nM | apparent Kd [4]: 216 nM

AAGCUGGUAGGAUAUGCUAGGGCGAUUAAUACGCCGAUAGUACAUGAGGAUCACCCAUGUAGAAGGGCCAGAAA
apparent Kd [3]: 23.6 nM | apparent Kd [4]: 17.8 nM

CCGGAAAUACAGGAUAUAGGAGUCAAUAGACUCCUAGAAGGGUAUACAUGAGGAUCACCCAUGUGUCCUACCGG
apparent Kd [3]: 35 nM | apparent Kd [4]: 35.6 nM

UUCGAGCCAAGGCUCGCGAGUACACAGGAUAUGAAAAGUCACAUGAGGAUCACCCAUGUCCAAAAUCAGAAGGGUGAGACUAAG
apparent Kd [1]: 520 nM | apparent Kd [2]: 101 nM

CCUAGAUAGGGAGGAUAUCACAACCAUCCCGGCGAUCCAACUACAUGAGGAUCACCCAUGUGGUGUGAGAAGGCCCAGUAAUAG
apparent Kd [3]: 143 nM | apparent Kd [4]: 78.6 nM

GUGGUUGUCGUAGGAUAUGUAGGAUAUUCCUACAUGAGGAUCACCCAUGUUCGCAUGGAAGAAGGACAGAAGGACGAUGACCAG
apparent Kd [1]: 801 nM | apparent Kd [2]: 22.7 nM

ACUAAUUAGUGAGGAUAUACAUAAUUUAUAACUGUAGAAGGCACAAACCUCAAUACAUGAGGAUCACCCAUGUGGUAUAUAAAU
apparent Kd [3]: 244 nM | apparent Kd [4]: 434 nM

AAACAGGAAGGAUAUACAUUAUCGGAUCUUCUGGCAAUGCCACAUGAGGAUCACCCAUGUAGAAGGUCCAAAUU
apparent Kd [3]: 13.6 nM | apparent Kd [4]: 22.9 nM

UUUAUGUAAGAGAAGGAGGACUUCAUGAGGAUCACCCAUGUGUUAGUACUUAGGAUAUUUGACAACAUGAGGAUCACCCAUGUC
apparent Kd [1]: 59.9 nM | apparent Kd [2]: 58.4 nM

CGAUAGGACAGAGGAUAUACGUGCUAGAGAUACUAGCAAAAUUACAACACAUGAGGAUCACCCAUGUAGAAGGCUGUCCUAUCG
apparent Kd [3]: 5.04 nM | apparent Kd [4]: 6.21 nM

GCAAUGUGAUAAGGAUAUCCAAUGGCAUCCCUAGGAGAAGGUAUCACAUGAGGAUCACCCAUGUGAAGGACGGGUUAUCGCAAA
apparent Kd [4]: 211 nM

UCUUAGUCAGGAUAUACAUGAGGAUCACCCAUGUAAAAUUUUAAUUUAAUUUUAAGGUGUAGAAGGGACCAUUU
apparent Kd [3]: 30.6 nM | apparent Kd [4]: 26.2 nM

GGAUGACAAAGUCAUCCCUGACGAACAUGAGGAUCACCCAUGUAGGAUAUGCUACUCAAAGAGUAGCAGAAGGACAUGUGUCUU
apparent Kd [3]: 31.2 nM | apparent Kd [4]: 150 nM

UUGGACGUCGUAGGAUAUGUAGGAUACUCCUACAUGAGGAUCACCCAUGUUGACAUGGAGGACGGACAGAAGGACGGUGUCCAU
apparent Kd [1]: 60.5 nM | apparent Kd [2]: 5.72 nM
